Assay results as given in ChEMBL document CHEMBL1921792, “Synthesis and anticonvulsant activity of trans- and cis-2-(2,6-dimethylphenoxy)-N-(2- or 4-hydroxycyclohexyl)acetamides and their amine analogs” (Bioorg Med Chem, 2011).
Active and inactive are the calls of the source. No cut-off for these calls is given here.

What was measured:
Mus musculus [1] = test: Neurotoxicity in mouse assessed as inability to maintain equilibrium on rotarod at 100 mg/kg, ip after 0.5 hrs by rotarod test; assay type: toxicity, organism-based; design: dose 100 mg/kg, route intraperitoneal; conditions: in vivo
In short: (§1)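 Drug given ip to mice as a suspension in 0.5% methylcellulose. At the stated time after dosing, each mouse was placed on a 1 inch knurled rod turning at 6 rpm. Neurotoxicity = inability to stay balanced at least 1 min in each of three trials. Scored as animals toxic/animals tested in small groups.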

Mus musculus [2] = test: Anticonvulsant activity in ip dosed mouse assessed as protection against maximal electric shock-induced seizures; assay type: functional
Mus musculus [3] = species: Mus musculus; test: Protective index, ratio of TD50 for neurotoxicity in mouse to ED50 for inhibition of maximal electroshock-induced seizures in mouse; assay type: functional
Mus musculus [4] = test: Neurotoxicity in mouse assessed as inability to maintain equilibrium on rotarod at 300 mg/kg, ip after 4 hrs using rotarod test; assay type: toxicity, organism-based; design: dose 300 mg/kg, route intraperitoneal; conditions: in vivo; in short: as §1
Mus musculus [5] = test: Neurotoxicity in mouse assessed as inability to maintain equilibrium on rotarod at 300 mg/kg, ip after 2 hrs using rotarod test; assay type: toxicity, organism-based; design: dose 300 mg/kg, route intraperitoneal; conditions: in vivo; in short: as §1
Mus musculus [6] = test: Neurotoxicity in mouse assessed as inability to maintain equilibrium on rotarod at 300 mg/kg, ip after 0.25 hrs using rotarod test; assay type: toxicity, organism-based; design: dose 300 mg/kg, route intraperitoneal; conditions: in vivo; in short: as §1
Mus musculus [7] = test: Neurotoxicity in ip dosed mouse assessed as inability to maintain equilibrium on rotarod by rotarod test; assay type: toxicity, organism-based; conditions: in vivo
In short: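 Mice dosed ip with a suspension in 0.5% methylcellulose, then placed on a 1 inch knurled plastic rod rotating at 6 rpm. Toxicity = failure to keep equilibrium for at least 1 min in each of three trials.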

Mus musculus [8] = test: Neurotoxicity in mouse assessed as inability to maintain equilibrium on rotarod at 300 mg/kg, ip after 0.5 hrs by rotarod test; assay type: toxicity, organism-based; design: dose 300 mg/kg, route intraperitoneal; conditions: in vivo; in short: as §1
Mus musculus [9] = test: Neurotoxicity in mouse assessed as inability to maintain equilibrium on rotarod at 300 mg/kg, ip after 0.5 hrs using rotarod test; assay type: toxicity, organism-based; design: dose 300 mg/kg, route intraperitoneal; conditions: in vivo; in short: as §1
Rattus norvegicus [10] = test: Anticonvulsant activity in rat assessed as protection against maximal electric shock-induced seizures at 30 mg/kg, po after 4 hrs; assay type: functional, organism-based; design: dose 30 mg/kg
In short: (§2)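 MES test in rats dosed orally at 30 mg/kg as a suspension in 0.5% methylcellulose, read at 0.25–4 h. Four rats per time point; result is protected/tested.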

Mus musculus [11] = test: Anticonvulsant activity in mouse assessed as protection against maximal electric shock-induced seizures at 30 mg/kg, ip after 0.5 hrs; assay type: functional, organism-based; design: dose 30 mg/kg
In short: (§3)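 Phase I maximal electroshock screen in mice. Compound given ip as a suspension in 0.5% methylcellulose at 30, 100 or 300 mg/kg, tested at 30 min and 4 h. Small groups (1–8); result is number protected/number tested.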

Mus musculus [12] = test: Anticonvulsant activity against subcutaneous pentylenetetrazole-induced seizures in mouse at 300 mg/kg, ip after 4 hrs; assay type: functional, organism-based; design: dose 300 mg/kg
In short: (§4)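 Phase I screen in mice. Compound given ip as a suspension in 0.5% methylcellulose, read at 30 min and 4 h. Pentylenetetrazole 85 mg/kg in 0.9% NaCl was injected sc into the posterior midline and animals watched ≥30 min. Protection meant no clonic spasm lasting ≥5 s. Groups of 1–8 animals; result is protected/tested.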

Mus musculus [13] = test: Anticonvulsant activity against subcutaneous pentylenetetrazole-induced seizures in mouse at 30 mg/kg, ip after 0.5 hrs; assay type: functional, organism-based; design: dose 30 mg/kg; in short: as §4
Mus musculus [14] = test: Anticonvulsant activity against subcutaneous pentylenetetrazole-induced seizures in mouse at 30 mg/kg, ip after 4 hrs; assay type: functional, organism-based; design: dose 30 mg/kg; in short: as §4
Mus musculus [15] = test: Anticonvulsant activity in mouse assessed as protection against maximal electric shock-induced seizures at 100 mg/kg, ip after 0.5 hrs; assay type: functional, organism-based; design: dose 100 mg/kg; in short: as §3
Rattus norvegicus [16] = test: Anticonvulsant activity in rat assessed as protection against maximal electric shock-induced seizures at 30 mg/kg, po after 0.5 hrs; assay type: functional, organism-based; design: dose 30 mg/kg; in short: as §2
Mus musculus [17] = test: Anticonvulsant activity in mouse assessed as protection against maximal electric shock-induced seizures at 300 mg/kg, ip after 4 hrs; assay type: functional, organism-based; design: dose 300 mg/kg; in short: as §3
Rattus norvegicus [18] = test: Anticonvulsant activity in rat assessed as protection against maximal electric shock-induced seizures at 30 mg/kg, po after 1 hr; assay type: functional, organism-based; design: dose 30 mg/kg; in short: as §2
Mus musculus [19] = test: Anticonvulsant activity against subcutaneous pentylenetetrazole-induced seizures in mouse at 100 mg/kg, ip after 4 hrs; assay type: functional, organism-based; design: dose 100 mg/kg; in short: as §4
Mus musculus [20] = test: Anticonvulsant activity against subcutaneous pentylenetetrazole-induced seizures in mouse at 100 mg/kg, ip after 0.5 hrs; assay type: functional, organism-based; design: dose 100 mg/kg; in short: as §4
Mus musculus [21] = test: Anticonvulsant activity in mouse assessed as protection against maximal electric shock-induced seizures at 30 mg/kg, ip after 4 hrs; assay type: functional, organism-based; design: dose 30 mg/kg; in short: as §3
Rattus norvegicus [22] = test: Anticonvulsant activity in rat assessed as protection against maximal electric shock-induced seizures at 30 mg/kg, po after 2 hrs; assay type: functional, organism-based; design: dose 30 mg/kg; in short: as §2
Mus musculus [23] = test: Anticonvulsant activity in mouse assessed as protection against maximal electric shock-induced seizures at 100 mg/kg, ip after 4 hrs; assay type: functional, organism-based; design: dose 100 mg/kg; in short: as §3
Mus musculus [24] = test: Anticonvulsant activity against subcutaneous pentylenetetrazole-induced seizures in mouse at 300 mg/kg, ip after 0.5 hrs; assay type: functional, organism-based; design: dose 300 mg/kg; in short: as §4
Mus musculus [25] = test: Anticonvulsant activity in mouse assessed as protection against maximal electric shock-induced seizures at 300 mg/kg, ip after 0.5 hrs; assay type: functional, organism-based; design: dose 300 mg/kg; in short: as §3

Cc1cccc(C)c1OCC(=O)NC1CCCCC1O.Cl (racemic; 4)
Activity (Mus musculus [1]): Non-toxic
ED50 (Mus musculus [2]): 78.83 mg/kg
Ratio TD50/ED50 (Mus musculus [3]): 1.493
Activity (Mus musculus [4]): Non-toxic
Activity (Mus musculus [5]): Non-toxic
Activity (Mus musculus [6]): Toxic
TD50 (Mus musculus [7]): 117.73 mg/kg
Activity (Mus musculus [8]): Non-toxic
Activity (Mus musculus [9]): Toxic

Cc1cccc(C)c1OCC(=O)NC1CCCCC1O (racemic; 4)
Activity (Rattus norvegicus [10]): inactive
Activity (Mus musculus [11]): inactive
Activity (Mus musculus [12]): inactive
Activity (Mus musculus [13]): inactive
Activity (Mus musculus [14]): inactive
Activity (Mus musculus [15]): inactive
Activity (Rattus norvegicus [16]): inactive
Activity (Mus musculus [17]): inactive
Activity (Rattus norvegicus [18]): inactive
Activity (Mus musculus [19]): inactive
Activity (Mus musculus [20]): inactive
Activity (Mus musculus [21]): inactive
Activity (Rattus norvegicus [22]): inactive
Activity (Mus musculus [23]): inactive
Activity (Mus musculus [24]): inactive
Activity (Mus musculus [25]): Active
